The list is not random: actives were taken first. Their share in the collection is about 2.4%.
Rpn11 block: Rpn11 (PSMD14) deubiquitinase inhibitors, primary screen, biochemical, fluorescence polarization, uHTS | inhibition, % at 20 µM | human 26S proteasome, Ub4-pepOG fluorescence polarization; 20S core pre-blocked with epoxomicin | hit rate 0.59% among 360,000 | 26S proteasome non-ATPase regulatory subunit 14 (Homo sapiens), O00487;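 active means inhibition at 20 µM, scaled to each plate's controls, above about 33%, limit read from the data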
Target sequence (O00487 whole entry, looked up): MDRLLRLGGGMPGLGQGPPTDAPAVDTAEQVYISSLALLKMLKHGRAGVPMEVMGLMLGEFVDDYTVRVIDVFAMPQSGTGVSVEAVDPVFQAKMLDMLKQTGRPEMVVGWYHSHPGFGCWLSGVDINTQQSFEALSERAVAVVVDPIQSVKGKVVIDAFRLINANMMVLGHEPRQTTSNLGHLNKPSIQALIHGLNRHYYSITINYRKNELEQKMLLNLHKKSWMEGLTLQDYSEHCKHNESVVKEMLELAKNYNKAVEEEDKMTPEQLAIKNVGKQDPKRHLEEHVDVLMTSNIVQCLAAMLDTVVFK
Neddyl block: inhibitors of cullin neddylation, primary screen, biochemical, TR-FRET, uHTS, NAE and Ubc12; NEDD8-conjugating enzyme Ubc12 (Homo sapiens) + NEDD8-activating enzyme E1 regulatory …; inhibition, % at 25 µM; hit rate 0.58% among 360,000; AID 651699, 2012; in the data active means inhibition above about 36%
Rin1 Abl inh: inhibitors of Rin1-Abl protein binding, primary screen, biochemical, TR-FRET. Tyrosine-protein kinase ABL1 (Homo sapiens) + Ras and Rab interactor 1 (Homo sapiens), …. inhibition, % at 7.35 µM. hit rate 0.4% among 360,000; in the data active means inhibition above about 5%, passing the limit was not always enough
CSN deneddyl inh: inhibitors of CSN-mediated cullin deneddylation, primary screen, biochemical, fluorescence polarization, uHTS | inhibition, % at 12.5 µM | hit rate 0.38% among 360,000 | COP9 signalosome complex subunit 5 (Homo sapiens), Q92905 | AID 651999, 2013 | Purified CSN, SCF-Nedd8-OG deneddylation;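 active means pattern-corrected inhibition above about 35%, with an unprinted fluorescence ratio check between 0.5 and 1.5, limit read from the data, passing the limit was not always enough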
Target sequence (Q92905 whole entry, looked up, one chain of several): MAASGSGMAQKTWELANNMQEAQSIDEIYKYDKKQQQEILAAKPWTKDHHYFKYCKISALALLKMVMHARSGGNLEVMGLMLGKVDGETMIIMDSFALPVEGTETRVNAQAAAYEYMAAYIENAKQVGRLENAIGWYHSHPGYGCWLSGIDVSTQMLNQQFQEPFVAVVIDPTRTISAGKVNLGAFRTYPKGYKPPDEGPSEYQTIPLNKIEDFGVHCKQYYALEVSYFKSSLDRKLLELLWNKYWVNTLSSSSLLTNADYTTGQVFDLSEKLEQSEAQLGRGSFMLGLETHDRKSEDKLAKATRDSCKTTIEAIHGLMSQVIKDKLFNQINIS
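Schedule: reaction 90 min, room temperature / Assay system: HEK293T-derived human Csn5 enzyme / Input: Csn5 at 0.24 nM final / Measure: inhibition of Csn5 cleavage, % / Control set: substrate-only high control, full reaction low control / Technique: fluorescence polarization of the substrate / Buffer or medium: Tris/NaCl/DTT buffer, pH 7.5 / Reagent: SCFSkp2-Nedd8OG substrate at 10 nM final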
TPT1 inhibitor: Candida albicans TPT1 enzyme inhibitors, primary screen, biochemical, fluorescence polarization. recombinant caTPT1, FP RNA substrate dephosphorylation. hit rate 0.81% among 300,000. inhibition, % at 5 µM;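 active means inhibition above the mean of all tested compounds plus 3 SD, set per screening campaign, cut at about 24% in these data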
HNF4A DNA FP: change in binding of human HNF4A to DNA, primary screen, biochemical, fluorescence polarization, FITC-DNA; Hepatocyte nuclear factor 4-alpha (Homo sapiens), P41235; 1 h; activity change, % at 10 µM; hit rate 0.3% among 360,000; in the data active means activity change above about 30%, passing the limit was not always enough
Rpn11 inh conf: Rpn11 (PSMD14) deubiquitinase inhibitors, confirmation, biochemical, fluorescence polarization, single concentration | shares compounds with Rpn11 block | purified human 26S proteasome, Ub4-pepOG fluorescence polarization; proteasome pretreated with epoxomicin | inhibition, % at 20 µM | hit rate 29% among 1,900
MMP-2 counter: MMP-2 enzyme inhibition, confirmation, counter-screen for RPN11 inhibitor project, biochemical, fluorescence, single concentration; inhibition, % at 20 µM; recombinant MMP-2, FRET peptide cleavage fluorescence; shares compounds with Rpn11 block; hit rate 4% among 1,900;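 further: human MMP-2 activated beforehand with APMA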
Thrombin FP: bovine thrombin protease inhibition, confirmation, counter-screen for Rpn11 inhibitor project, biochemical, fluorescence polarization, single concentration | shares compounds with Rpn11 block | bovine thrombin cleavage of Ub4-pepOG | inhibition, % at 20 µM | hit rate 13% among 1,900 | AID 602333, 2012;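 active means mean inhibition at least 40% at 20 µM, or signal 3 deviations below plate average, so some actives read negative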
Numbers stand for hits; 0 = inactive; - = not tested or not shown; + = active, no number. Unless noted, no stated cut-off is given here; in the data, active means inhibition above about 40%; inactive means the rest.

SMILES	Rpn11 block	Neddyl block	Rin1 Abl inh	CSN deneddyl inh	TPT1 inhibitor	HNF4A DNA FP	Rpn11 inh conf	MMP-2 counter	Thrombin FP
CN(C)S(=O)(=O)c1ccc(C(=O)NCc2nc3ccccc3s2)cc1	34.0	0	0	0	0	0	0	0	0
COc1ccc(C(=O)/C(C#N)=N/Nc2ccccc2[N+](=O)[O-])cc1	0	0	0	0	0	0	-	-	-
O=C(Nc1ccc(Cl)cc1)Nc1nnc(-c2ccncc2)s1	169.8	0	0	0	0	0	0	0	0
COc1ccc(NC(=O)C(=O)N2N=C3CCCCC3C2(O)C(F)(F)F)cc1 (configuration not stated)	0	0	0	0	0	0	-	-	-
O=C(N[C@@H](Cc1ccccc1)C(=O)N1CCN(S(=O)(=O)c2ccc(F)cc2)CC1)c1ccco1	0	0	0	0	-	0	-	-	-
Cc1ccc(O)c(N=NC2=C(O)CC(C)(C)CC2=O)c1	47	0	0	0	0	0	0	0	0
CS(=O)(=O)Nc1nnc(SCC(=O)N(c2ccccc2)c2ccccc2)s1	0	0	0	0	0	0	-	-	-
Cc1cccc(NC(=O)C(C)Sc2ncnc3sccc23)c1 (configuration not stated)	0	0	0	0	-	0	-	-	-
COc1cc(/C=C2\SC(=S)N(N(C)c3ccccc3)C2=O)ccc1O	57.3	0	0	0	0	0	0	0	0
Cc1ccc(SCc2c(C(=O)N/N=C/c3ccc4c(c3)OCO4)nnn2-c2nonc2N)cc1	0	0	0	0	0	0	-	-	-
CC(NC(=O)COc1ccc(N(C)S(=O)(=O)c2ccccc2)cc1)c1ccccc1 (configuration not stated)	0	0	0	0	0	0	-	-	-
O=C(N/N=C/c1ccc(O)c(Br)c1)c1cc2c(ccc3ccccc32)o1	0	-	0	0	-	0	-	-	-
CCN1C(=O)[C@@H]2[C@@H](c3ccc(-c4ccc(F)cc4)cc3)N3CCCC[C@@]3(C(=O)OC)[C@@H]2C1=O	0	0	0	0	0	0	-	-	-
COc1ccc(C(=O)/C(C#N)=N/Nc2ccc([N+](=O)[O-])cc2)cc1	34	0	0	0	0	0	0	0	0
Cc1cccc(C(=O)Nc2ccc(N3CCN(c4ccc(C(F)(F)F)cn4)CC3)nc2)c1	46	0	0	0	0	0	0	0	0
N#CC1=C(N)Oc2cc(O)ccc2C1c1cccnc1 (configuration not stated)	0	0	0	0	0	0	-	-	-
C=CCn1c(CCC(=O)O)ccc1-c1ccc(OC)cc1	38	0	0	0	0	0	0	0	0
COc1ccc(S(=O)(=O)Nc2cc3c4c(c2)CCN4C(=O)CC3)cc1	0	0	0	0	0	0	-	-	-
CC(=O)Nc1sc(C)c(C)c1C(=O)OCCOc1ccccc1	34	0	0	0	0	0	0	0	0
CC(=O)C1=C(O)C(=CC=Cc2ccccc2)OC1=O	41	0	0	0	-	60	43	0	0
COc1cc(NC(=O)CCn2c(=S)[nH]c3ccccc3c2=O)cc(OC)c1OC	64.3	0	0	0	-	0	102.7	0	0
O=C(OCC(O)COC(=O)c1cccnc1)c1cccnc1	0	0	0	0	0	0	-	-	-
O=C(COc1ccc([N+](=O)[O-])cc1)Nc1cccc2nsnc12	75	0	0	0	0	0	0	0	0
CCOc1ccc(C(=O)CCC(=O)N2CCN(c3ncccn3)CC2)cc1	42.9	0	0	0	0	0	43.0	0	0
C=CCC1CCCC(=O)N2CC[C@H](O)C12 (some centres not stated)	0	0	0	0	0	0	-	-	-
SMILES	Rpn11 block	Neddyl block	Rin1 Abl inh	CSN deneddyl inh	TPT1 inhibitor	HNF4A DNA FP	Rpn11 inh conf	MMP-2 counter	Thrombin FP
NC(=O)CC(NC(=O)Cc1cccc2ccccc12)c1ccc(NCc2ccccc2)c([N+](=O)[O-])c1 (configuration not stated)	0	0	0	0	0	0	-	-	-
COc1ccc(N2CCN(C(=O)Cc3ccc(S(=O)(=O)N4CCOCC4)s3)CC2)cc1	48	0	0	0	0	0	0	0	0
CCOc1ccc(S(=O)(=O)n2cnc(C)c2)cc1	0	0	0	0	0	0	-	-	-
O=C(N/N=C/c1ccccc1C(=O)O)c1ccc(COc2cccc3cccnc23)cc1	0	0	0	0	0	0	-	-	-
NS(=O)(=O)c1ccc(CCNC(=O)CCc2nc3sc4c(c3c(=O)[nH]2)CCCC4)cc1	41	0	0	0	0	0	0	0	0
COc1cc(/C=C2\COC/C(=C\c3cc(OC)c(OC)c(OC)c3)C2=O)cc(OC)c1OC	0	0	0	0	-	0	-	-	-
O=C(CCCN1C(=O)/C(=C\c2cccs2)SC1=S)Nc1ccc(O)cc1C(=O)O	0	0	0	0	0	0	-	-	-
CC1(C)CC(N=Cc2c(O)n(Cc3ccc4c(c3)OCO4)c(=O)c3ccccc23)CC(C)(C)N1	0	0	0	0	0	0	-	-	-
Fc1ccc(C2CC(c3ccco3)=NN2c2ccccc2)cc1 (configuration not stated)	0	-	0	0	0	0	-	-	-
COc1ccc(OCCCC(=O)OCC(=O)NNC(=O)c2ccc([N+](=O)[O-])cc2)cc1	0	0	0	0	0	0	-	-	-
O=[N+]([O-])c1ccc2nc(CCCO)[nH]c2c1	0	0	0	0	0	0	-	-	-
CNc1ccc2nnc(C(F)(F)C(F)(F)C(F)(F)F)n2n1	105.5	0	0	0	0	0	0	0	0
O=C(O)c1ccc(N2C(=O)/C(=C/C=C/c3ccccc3)SC2=S)cc1	0	0	0	0	0	0	-	-	-
O=C(CN(C(=O)CSc1nc2ccccc2o1)c1cccc(F)c1)NC1CCCCC1	0	0	0	0	0	0	-	-	-
Cc1cc(Br)ccc1OCC(=O)NNC(=O)c1ccc(NC(=O)C2CC2)cc1	55	0	0	0	0	0	0	0	0
O=C(Sc1cccc2cccnc12)c1ccccc1Br	85	0	0	0	0	0	65	0	0
COc1cccc(NC(=O)Cn2c(=O)n(-c3ccccc3)c(=O)c3sccc32)c1	0	0	0	0	0	0	-	-	-

Screening results: PubChem BioAssay, several laboratories
